{"source": "PubChem BioAssay AID602401", "about": "(Sanford-Burnham Center for Chemical Genomics, 2012)", "note": "Activity calls are given as the source filed them.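 Rule for the calls: active = IC50 below 100 µM in the TR-FRET assay, unless also active in the caspase-3 counter assay; inactive = the rest, including compounds also active in caspase-3.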"}
{"molecular_target": "Caspase-3 (Homo sapiens) (UniProt P42574)", "sequence (P42574 whole entry, looked up)": "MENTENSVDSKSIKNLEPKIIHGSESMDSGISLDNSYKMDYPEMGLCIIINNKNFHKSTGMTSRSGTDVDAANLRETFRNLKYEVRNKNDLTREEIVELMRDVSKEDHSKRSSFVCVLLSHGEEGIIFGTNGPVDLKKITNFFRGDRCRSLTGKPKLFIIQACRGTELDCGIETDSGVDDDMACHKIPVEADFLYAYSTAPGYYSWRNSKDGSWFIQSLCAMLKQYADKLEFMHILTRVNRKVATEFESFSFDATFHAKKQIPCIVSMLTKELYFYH", "assay": "recombinant caspase-3 enzyme inhibitors – biochemical, Caspase-Glo luminescence, set 4, counter-screen for UBC13 polyubiquitin inhibitor project, SAR follow-up (AID 602401)", "conditions": "recombinant caspase-3, Caspase-Glo luminescence, 60 min", "outline": "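Material: Caspase-3 enzyme. Reagent: Caspase-Glo substrate added as 2X working solution at 0.75X. Schedule: Enzyme-substrate reaction 60 min at room temperature before reading. Measured by: Caspase-Glo luminescence.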"}
{"smiles": "Cc1ccc(NC(=O)C2CCCN(c3ncnc4c3nc3n4CCCC3)C2)cc1Br", "note": "(stereo unspecified)", "IC50": "> 100 µM (inactive)"}
{"smiles": "O=C(NCc1cccc(Cl)c1)C1CCN(c2ncnc3c2nc2n3CCCC2)CC1", "IC50": "63.4 µM"}
{"smiles": "COc1ccc(NC(=O)C2CCN(c3ncnc4c3nc3n4CCCCC3)CC2)cc1Cl", "IC50": "> 100 µM (inactive)"}
{"smiles": "CC1CCCCN1C(=O)C1CCN(c2ncnc3c2nc2n3CCCCC2)CC1", "note": "(stereo unspecified)", "IC50": "> 100 µM (inactive)"}
{"smiles": "CC1CCCC(C)N1CCCNC(=O)C1CCCN(c2ncnc3c2nc2n3CCCCC2)C1", "note": "(stereo unspecified)", "IC50": "> 100 µM (inactive)"}
{"smiles": "COc1ccccc1N1CCN(CCCNC(=O)C2CCCN(c3ncnc4c3nc3n4CCCCC3)C2)CC1", "note": "(stereo unspecified)", "IC50": "> 100 µM (inactive)"}
{"smiles": "Cc1ccc(NC(=O)C2CCN(c3ncnc4c3nc3n4CCCCC3)CC2)cc1Br", "IC50": "> 100 µM (inactive)"}
{"smiles": "Cc1ccccc1CN1CCC(CNC(=O)C2CCCN(c3ncnc4c3nc3n4CCCCC3)C2)CC1", "note": "(stereo unspecified)", "IC50": "> 100 µM (inactive)"}
{"smiles": "Cc1ccc(NC(=O)C2CCN(c3ncnc4c3nc3n4CCCCC3)CC2)cc1F", "IC50": "> 100 µM (inactive)"}
{"smiles": "Cc1cccc(NC(=O)C2CCCN(c3ncnc4c3nc3n4CCCCC3)C2)c1", "note": "(stereo unspecified)", "IC50": "> 100 µM (inactive)"}
{"smiles": "O=C(C1CCN(c2ncnc3c2nc2n3CCCCC2)CC1)N1CCN(c2ccccn2)CC1", "IC50": "> 100 µM (inactive)"}
{"smiles": "O=C(NCc1cccc(Cl)c1)C1CCCN(c2ncnc3c2nc2n3CCCCC2)C1", "note": "(stereo unspecified)", "IC50": "> 100 µM (inactive)"}
{"smiles": "O=C(NCC1CCN(Cc2ccc(Cl)c(Cl)c2)CC1)C1CCCN(c2ncnc3c2nc2n3CCCC2)C1", "note": "(stereo unspecified)", "IC50": "> 100 µM (inactive)"}
{"smiles": "O=C(NCC1CCN(Cc2ccc(Cl)cc2)CC1)C1CCCN(c2ncnc3c2nc2n3CCCCC2)C1", "note": "(stereo unspecified)", "IC50": "> 100 µM (inactive)"}
{"smiles": "Cc1ccc(NC(=O)C2CCN(c3ncnc4c3nc3n4CCCC3)CC2)cc1F", "IC50": "> 100 µM (inactive)"}
{"smiles": "O=C(NCC1CCN(Cc2ccccc2F)CC1)C1CCCN(c2ncnc3c2nc2n3CCCCC2)C1", "note": "(stereo unspecified)", "IC50": "> 100 µM (inactive)"}
{"smiles": "O=C(NCC1CCN(Cc2ccc(F)cc2)CC1)C1CCCN(c2ncnc3c2nc2n3CCCCC2)C1", "note": "(stereo unspecified)", "IC50": "> 100 µM (inactive)"}
{"smiles": "O=C(Nc1ccc(F)c(Cl)c1)C1CCN(c2ncnc3c2nc2n3CCCCC2)CC1", "IC50": "> 100 µM (inactive)"}
{"smiles": "O=C(NCC1CCN(Cc2ccccc2Cl)CC1)C1CCCN(c2ncnc3c2nc2n3CCCC2)C1", "note": "(stereo unspecified)", "IC50": "> 100 µM (inactive)"}
{"smiles": "COc1ccc(Cl)cc1NC(=O)C1CCN(c2ncnc3c2nc2n3CCCCC2)CC1", "IC50": "> 100 µM (inactive)"}
{"smiles": "Cc1cc(Cl)ccc1NC(=O)C1CCN(c2ncnc3c2nc2n3CCCCC2)CC1", "IC50": "> 100 µM (inactive)"}
{"smiles": "Cc1cccc(N2CCN(CCCNC(=O)C3CCCN(c4ncnc5c4nc4n5CCCCC4)C3)CC2C)c1", "note": "(stereo unspecified)", "IC50": "> 100 µM (inactive)"}
{"smiles": "CCCN1CCN(C(=O)C2CCN(c3ncnc4c3nc3n4CCCCC3)CC2)CC1", "IC50": "> 100 µM (inactive)"}
{"smiles": "CN(CCNC(=O)C1CCN(c2ncnc3c2nc2n3CCCCC2)CC1)Cc1ccccc1", "IC50": "> 100 µM (inactive)"}
{"smiles": "O=C(C1CCN(c2ncnc3c2nc2n3CCCCC2)CC1)N1CCN(c2ccc(F)cc2)CC1", "IC50": "> 100 µM (inactive)"}
{"smiles": "O=C(c1ccco1)N1CCN(C(=O)C2CCN(c3ncnc4c3nc3n4CCCCC3)CC2)CC1", "IC50": "> 100 µM (inactive)"}
{"smiles": "O=C(C1CCN(c2ncnc3c2nc2n3CCCCC2)CC1)N1CCN(c2ccccc2)CC1", "IC50": "> 100 µM (inactive)"}
{"smiles": "O=C(NCC1CCN(Cc2ccc(Cl)cc2)CC1)C1CCCN(c2ncnc3c2nc2n3CCCC2)C1", "note": "(stereo unspecified)", "IC50": "> 100 µM (inactive)"}
{"smiles": "O=C(C1CCN(c2ncnc3c2nc2n3CCCCC2)CC1)N1CCC(Cc2ccccc2)CC1", "IC50": "> 100 µM (inactive)"}
{"smiles": "Cc1cccc(NC(=O)C2CCN(c3ncnc4c3nc3n4CCCCC3)CC2)c1C", "IC50": "> 100 µM (inactive)"}
{"smiles": "COc1cc(OC)c(NC(=O)C2CCN(c3ncnc4c3nc3n4CCCCC3)CC2)cc1Cl", "IC50": "> 100 µM (inactive)"}
{"smiles": "Cc1ccc(NC(=O)C2CCCN(c3ncnc4c3nc3n4CCCCC3)C2)cc1Br", "note": "(stereo unspecified)", "IC50": "> 100 µM (inactive)"}
{"smiles": "O=C(C1CCN(c2ncnc3c2nc2n3CCCCC2)CC1)N1CCN(Cc2ccccc2)CC1", "IC50": "> 100 µM (inactive)"}
{"smiles": "O=C(C1CCN(c2ncnc3c2nc2n3CCCCC2)CC1)N1CCN(c2ncccn2)CC1", "IC50": "> 100 µM (inactive)"}
{"smiles": "O=C(NCc1ccc(Cl)c(Cl)c1)C1CCCN(c2ncnc3c2nc2n3CCCC2)C1", "note": "(stereo unspecified)", "IC50": "> 100 µM (inactive)"}
{"smiles": "O=C(Nc1cc(F)ccc1F)C1CCN(c2ncnc3c2nc2n3CCCCC2)CC1", "IC50": "> 100 µM (inactive)"}
{"smiles": "O=C(NCCCN1CCN(c2ccccc2)CC1)C1CCCN(c2ncnc3c2nc2n3CCCCC2)C1", "note": "(stereo unspecified)", "IC50": "> 100 µM (inactive)"}
{"smiles": "Cc1cc(C)cc(NC(=O)C2CCN(c3ncnc4c3nc3n4CCCCC3)CC2)c1", "IC50": "> 100 µM (inactive)"}
{"smiles": "Cc1ccc(NC(=O)C2CCN(c3ncnc4c3nc3n4CCCCC3)CC2)cc1Cl", "IC50": "> 100 µM (inactive)"}
{"smiles": "Cc1cc(C)cc(NC(=O)C2CCN(c3ncnc4c3nc3n4CCCC3)CC2)c1", "IC50": "> 100 µM (inactive)"}
{"smiles": "Cc1cc(C)cc(NC(=O)C2CCCN(c3ncnc4c3nc3n4CCCC3)C2)c1", "note": "(stereo unspecified)", "IC50": "> 100 µM (inactive)"}
{"smiles": "O=C(Nc1ccc(CN2CCCCC2)cc1)C1CCN(c2ncnc3c2nc2n3CCCCC2)CC1", "IC50": "> 100 µM (inactive)"}
{"smiles": "Cc1ccc(NC(=O)C2CCN(c3ncnc4c3nc3n4CCCCC3)CC2)cc1C", "IC50": "> 100 µM (inactive)"}
{"smiles": "Cc1ccc(NC(=O)C2CCCN(c3ncnc4c3nc3n4CCCC3)C2)cc1C", "note": "(stereo unspecified)", "IC50": "> 100 µM (inactive)"}
{"smiles": "O=C(NCC1CCN(Cc2ccc(Cl)c(Cl)c2)CC1)C1CCCN(c2ncnc3c2nc2n3CCCCC2)C1", "note": "(stereo unspecified)", "IC50": "> 100 µM (inactive)"}
{"smiles": "O=C(NCc1cccc(Cl)c1)C1CCCN(c2ncnc3c2nc2n3CCCC2)C1", "note": "(stereo unspecified)", "IC50": "> 100 µM (inactive)"}
{"smiles": "O=C(NCC1CCN(Cc2cccc(Cl)c2)CC1)[C@@H]1CCCN(c2ncnc3c2nc2n3CCCC2)C1", "IC50": "> 100 µM (inactive)"}
{"smiles": "O=C(NCC1CCN(Cc2cccc(Cl)c2)CC1)C1CCCN(c2ncnc3c2nc2n3CCCCC2)C1", "note": "(stereo unspecified)", "IC50": "> 100 µM (inactive)"}
{"smiles": "Cc1ccc(C)c(N2CCN(CCCNC(=O)C3CCCN(c4ncnc5c4nc4n5CCCCC4)C3)CC2)c1", "note": "(stereo unspecified)", "IC50": "> 100 µM (inactive)"}
{"smiles": "COc1cc(Cl)c(C)cc1NC(=O)C1CCN(c2ncnc3c2nc2n3CCCCC2)CC1", "IC50": "> 100 µM (inactive)"}
{"smiles": "O=C(NCc1ccc(Cl)c(Cl)c1)C1CCN(c2ncnc3c2nc2n3CCCC2)CC1", "IC50": "> 100 µM (inactive)"}
{"smiles": "Cc1cccc(NC(=O)C2CCCN(c3ncnc4c3nc3n4CCCC3)C2)c1", "note": "(stereo unspecified)", "IC50": "> 100 µM (inactive)"}
{"smiles": "O=C(NCC1CCN(Cc2ccccc2Cl)CC1)C1CCCN(c2ncnc3c2nc2n3CCCCC2)C1", "note": "(stereo unspecified)", "IC50": "> 100 µM (inactive)"}
{"smiles": "Cc1c(Cl)cccc1NC(=O)C1CCN(c2ncnc3c2nc2n3CCCCC2)CC1", "IC50": "> 100 µM (inactive)"}
{"smiles": "O=C(NCc1ccc(Cl)c(Cl)c1)C1CCCN(c2ncnc3c2nc2n3CCCCC2)C1", "note": "(stereo unspecified)", "IC50": "> 100 µM (inactive)"}
{"smiles": "O=C(NCC1CCN(Cc2cccc(Cl)c2)CC1)C1CCCN(c2ncnc3c2nc2n3CCCC2)C1", "note": "(stereo unspecified)", "IC50": "> 100 µM (inactive)"}
{"smiles": "Cc1cc(C)cc(NC(=O)C2CCCN(c3ncnc4c3nc3n4CCCCC3)C2)c1", "note": "(stereo unspecified)", "IC50": "> 100 µM (inactive)"}
{"smiles": "O=C(NCC1CCN(Cc2cccc(Cl)c2)CC1)[C@@H]1CCCN(c2ncnc3c2nc2n3CCCCC2)C1", "IC50": "> 100 µM (inactive)"}
{"smiles": "O=C(NCc1cccc(Cl)c1)C1CCN(c2ncnc3c2nc2n3CCCCC2)CC1", "IC50": "> 100 µM (inactive)"}
{"smiles": "O=C(Nc1cccc(Cl)c1)C1CCN(c2ncnc3c2nc2n3CCCCC2)CC1", "IC50": "> 100 µM (inactive)"}
{"smiles": "CCC1CCCCN1CCCNC(=O)C1CCN(c2ncnc3c2nc2n3CCCCC2)CC1", "note": "(stereo unspecified)", "IC50": "> 100 µM (inactive)"}
{"smiles": "Cc1ccc(NC(=O)C2CCN(c3ncnc4c3nc3n4CCCC3)CC2)cc1C", "IC50": "> 100 µM (inactive)"}
{"smiles": "Cc1ccc(C)c(CN2CCC(CNC(=O)C3CCCN(c4ncnc5c4nc4n5CCCCC4)C3)CC2)c1", "note": "(stereo unspecified)", "IC50": "> 100 µM (inactive)"}
{"smiles": "O=C(NCCCN1CCN(c2ccc(F)cc2)CC1)C1CCCN(c2ncnc3c2nc2n3CCCCC2)C1", "note": "(stereo unspecified)", "IC50": "> 100 µM (inactive)"}
{"smiles": "O=C(NCc1ccc(Cl)c(Cl)c1)C1CCN(c2ncnc3c2nc2n3CCCCC2)CC1", "IC50": "> 100 µM (inactive)"}
{"smiles": "Cc1cccc(NC(=O)C2CCN(c3ncnc4c3nc3n4CCCCC3)CC2)c1", "IC50": "> 100 µM (inactive)"}
{"smiles": "CC1CC(C)CN(C(=O)C2CCN(c3ncnc4c3nc3n4CCCCC3)CC2)C1", "note": "(stereo unspecified)", "IC50": "> 100 µM (inactive)"}
{"smiles": "O=C(NCC1CCN(Cc2cccc(Cl)c2)CC1)[C@H]1CCCN(c2ncnc3c2nc2n3CCCCC2)C1", "IC50": "> 100 µM (inactive)"}
{"smiles": "Cc1ccc(NC(=O)C2CCN(c3ncnc4c3nc3n4CCCC3)CC2)cc1Br", "IC50": "> 100 µM (inactive)"}
{"smiles": "Cc1ccc(NC(=O)C2CCCN(c3ncnc4c3nc3n4CCCC3)C2)cc1F", "note": "(stereo unspecified)", "IC50": "> 100 µM (inactive)"}
{"smiles": "O=C(C1CCN(c2ncnc3c2nc2n3CCCCC2)CC1)N1CCOCC1", "IC50": "> 100 µM (inactive)"}
{"smiles": "Cc1ccc(NC(=O)C2CCN(c3ncnc4c3nc3n4CCCCC3)CC2)c(Cl)c1", "IC50": "> 100 µM (inactive)"}
{"smiles": "O=C(NCC1CCN(Cc2cccc(Cl)c2)CC1)[C@H]1CCCN(c2ncnc3c2nc2n3CCCC2)C1", "IC50": "> 100 µM (inactive)"}
{"smiles": "O=C(NCCCN1CCCCC1)C1CCN(c2ncnc3c2nc2n3CCCCC2)CC1", "IC50": "> 100 µM (inactive)"}
{"smiles": "Cc1ccc(NC(=O)C2CCCN(c3ncnc4c3nc3n4CCCCC3)C2)cc1F", "note": "(stereo unspecified)", "IC50": "> 100 µM (inactive)"}
{"smiles": "Cc1cccc(NC(=O)C2CCN(c3ncnc4c3nc3n4CCCC3)CC2)c1", "IC50": "69 µM"}
